A selection: hits, their analogues and other compounds. The true share with any hit is near 4.5%.
CHO parental Ca: counter-screen for OX1R antagonists: effect in parental CHO cells. parental CHO-K1, ATP-induced calcium, Fluo-8 fluorescence. inhibition, % at 5.6 µM. 0.63% of 330,000 active. AID 463079;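 active = inhibition above that plate's mean sample inhibition plus 3 SD, cut at about 26% in these data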;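 also: 0% = ATP-challenged DMSO wells and 100% = DMSO wells without ATP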
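Test system: untransfected parental CHO cell line. Compound: one dose, 5.6 µM nominal. Detection: intracellular calcium via Fluo-8 no-wash fluorescent dye. Measure: % inhibition. Benchmarks: ATP-challenged DMSO wells low, unchallenged DMSO wells high.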
TAAR1 antag: antagonists of human TAAR1; Q96RJ0; CHO RD-HGA16 TAAR1, Fluo-8 calcium fluorescence, antagonist; inhibition, % at 3 µM; 1.5% of 360,000 active; AID 624466;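 active = inhibition above a per-plate cutoff, the mean inhibition of test compounds on that plate plus 3 SD, cut at about 49% in these data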;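 also: 0% = DMSO plus EC80 beta-PEA response and 100% = DMSO alone without agonist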
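Test system: RD-HGA16 CHO cells with stable hTAAR1 and Gα16 / Probe or stimulus: EC80 β-phenethylamine stimulus / Times: seeding 17-24 h prior, 75-min 37 °C, 30-min RT dye loading / Detection: Fluo-8 calcium-sensitive fluorescence / Read-out basis: % inhibition scaled between DMSO and EC80 PEA controls / Repeats: singlicate, one well per test compound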
TAAR1 agonist: human TAAR1 agonism; activation, % at 3 µM; Q96RJ0; 0.99% of 360,000 active; AID 624467; CHO RD-HGA16 TAAR1, Fluo-8 calcium fluorescence; vehicle wells 0%, saturating PEA agonist 100%;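 active = activation above the mean activation of all test compounds in the run plus 3 SD, cut at about 38% in these data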
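Repeats: no replicates (n 1) | Material: CHO-derived RD-HGA16 cells with stable Gα16 and human TAAR1 | Technique: Kinetic Fluo-8 calcium fluorescence | Schedule: 17-24 h seeding, 75 min 37 °C dye, 30 min RT | Evaluation: % activation from peak over basal fluorescence ratio, DMSO-to-PEA scaled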
OX1R antag-1: antagonists of human orexin 1 receptor (OX1R) | 1.8% of 330,000 active | inhibition, % at 6.6 µM | O43613 | AID 485270 | OX1R-expressing cells, FRET antagonist read-out; in the data active = inhibition mostly above about 38%, no sharp cut-off; inactive = mostly below about 40%;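 also: 0% = agonist challenge alone and 100% = reference antagonist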
OX1R antag-2: blocks the human orexin 1 receptor; O43613; CHO/OX1R cells, Fluo-8 calcium fluorescence, orexin A; inhibition, % at 5 µM; 0.43% of 330,000 active;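 active = inhibition above its plate's threshold, mean inhibition of all tested compounds on the plate plus 3 SD, cut at about 37% in these data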;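 also: 0% = orexin A challenge wells and 100% = SB-334867-A antagonist wells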
GPR7 antagonist: blocks human GPR7 receptor signaling. GPR7-expressing cells, fluorescence antagonist assay. inhibition, % at 4.4 µM. 1.1% of 290,000 active; in the data active = inhibition above about 16%, passing the limit was not always enough;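 also: cells stimulated with the agonist NPW; 0% = agonist with vehicle and 100% = vehicle without agonist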
Target sequence (P48145 whole entry, looked up): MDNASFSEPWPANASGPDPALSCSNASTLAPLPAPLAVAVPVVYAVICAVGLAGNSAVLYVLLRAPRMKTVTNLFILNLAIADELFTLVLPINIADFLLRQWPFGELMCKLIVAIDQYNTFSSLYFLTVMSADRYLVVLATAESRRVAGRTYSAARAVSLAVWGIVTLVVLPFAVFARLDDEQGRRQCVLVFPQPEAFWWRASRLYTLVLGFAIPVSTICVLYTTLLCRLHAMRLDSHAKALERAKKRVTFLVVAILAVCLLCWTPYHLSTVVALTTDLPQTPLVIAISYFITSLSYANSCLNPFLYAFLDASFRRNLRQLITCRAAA
TAAR1 nonsel count: nonselective antagonism, TAAR1 counter-screen; shares compounds with TAAR1 antag; counterscreen cell line, calcium fluorescence, antagonist mode; inhibition, % at 3 µM; 77% of 2,400 active; in the data active = inhibition above about 22%;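 also: CHO-Ga16 host cells stimulated with ATP at an EC80 level; 0% = agonist EC80 plus vehicle and 100% = vehicle without agonist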
TAAR1 ant conf: confirmation of human TAAR1 antagonists; shares compounds with TAAR1 antag; TAAR1-expressing cells, fluorescence antagonist read-out; inhibition, % at 3 µM; 40% of 2,400 active; in the data active = inhibition above about 49%;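 also: CHO-Ga16 host cells challenged with agonist PEA near its EC80; 0% = agonist at EC80 plus vehicle and 100% = vehicle with no agonist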
Ga16 nonsel ag: nonselective Ga16 agonism, counter-screen | shares compounds with TAAR1 antag | Ga16-expressing cells, calcium fluorescence, agonist counterscreen | activation, % at 3 µM | 18% of 2,400 active | AID 651953; in the data active = activation above about 12%;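 also: 0% = vehicle wells and 100% = saturating stimulus response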
TAAR1 ag count: counter-screen for human TAAR1 antagonists: TAAR1 agonists | hTAAR1 cell line, fluorescence activation, agonist mode | 2% of 2,400 active | AID 651955 | shares compounds with TAAR1 antag | activation, % at 3 µM; in the data active = activation above about 37%;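 also: CHO cells stably expressing TAAR1 with calcium dye readout; 0% = DMSO vehicle and 100% = full agonist response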
Numbers without * were called inactive; . = not tested or not shown.

SMILES	CHO parental Ca	TAAR1 antag	TAAR1 agonist	OX1R antag-1	OX1R antag-2	GPR7 antagonist	TAAR1 nonsel count	TAAR1 ant conf	Ga16 nonsel ag	TAAR1 ag count
Cc1ccc([C@H]2C(C(=O)O)=CC[C@@H](c3ccc(Cl)cc3)N2S(=O)(=O)c2ccc(C)cc2)cc1	-6	66*	6	39*	37	.	11	46	2	1
Cc1ccccc1NC(=O)c1cccc(C(=O)Nc2ccccc2C)c1	-9	-48	0	11	-34	.	.	.	.	.
O=C(Cc1ccc(NC(=O)C2CCCN(C(=O)c3ccccc3)C2)cc1)Nc1cccc(C(=O)N2CCCC2)c1 (stereo not drawn)	.	-27	3	.	.	.	.	.	.	.
COCc1ccc(-c2c(-c3ccsc3)oc(=O)c3cc(OC)c(OC)cc23)cc1	-18	58*	2	13	-22	.	17	33	2	1
CC(C)(C)N1C(=O)c2ccc(C(=O)Nc3nccs3)cc2C1=O	-28	49*	12	14	-34	-11	13	37	6	2
Cc1ccccc1OCCn1cc(/C(N)=N/O)c2ccccc21	6	2	8	23	-15	13	.	.	.	.
CCC(=O)N1Cc2cc(C(=O)Nc3nccs3)nc(-c3cccc(-c4ccccc4OC)c3)c2[C@@H]1CCO	.	73*	11	.	.	.	29*	46	8	6
C=CCOc1ccc(/C=N/n2nnnc2N)cc1OC	-3	-4	11	7	2	.	.	.	.	.
Cc1ccc2cccc(OCC(=O)Nc3cccc(S(=O)(=O)N4CCCC4)c3)c2n1	-10	75*	15	19	-8	.	34*	57*	9	7
Cc1nc(-c2cccc(NC(=O)c3ccc(-n4cccn4)cc3)c2)cs1	-12	63*	28	52*	-13	.	22*	47	11	8
COc1ccc(CN(Cc2cc3ccc(C)cc3[nH]c2=O)Cc2nnnn2C2CCCC2)cc1	-36	56*	11	-2	-17	.	21	28	5	9
CCCOc1ccc(-c2c(C(=O)N/N=C/c3ccccc3)nnn2-c2nonc2N)cc1	-2	-46	0	13	-19	-9	.	.	.	.
CN(C1CCCCC1)S(=O)(=O)c1ccc(S(=O)(=O)N(CC(=O)Nc2ccccc2)C2CC2)cc1	-20	58*	5	14	-7	-2	26*	41	9	10
Cc1cc(C)n2c(Nc3ccc4c(c3)OCCO4)c(CC(C)C)nc2n1	.	-47	3	.	.	.	.	.	.	.
O=C(NC1CCN(Cc2ccccc2)CC1)c1cc(S(=O)(=O)N2CCOCC2)ccc1Cl	.	-3	1	.	.	.	.	.	.	.
O=C(c1ccc2c(=O)n(CCc3ccccc3)c(=O)[nH]c2c1)N1CCN(c2ccc(F)cc2)CC1	-4	58*	9	9	7	-14	29*	45	6	10
CCOc1cccc(N)c1	-16	.	.	3	-4	.	.	.	.	.
Cc1cc(N/N=C/c2ccccc2F)nc(NCc2ccccc2)n1	-15	-6	0	0	-27	-11	.	.	.	.
COc1ccc(-c2[nH]c(-c3ccccc3)nc2SCC(=O)Nc2nccs2)cc1	-11	49*	8	21	-12	-8	17	31	6	4
Cc1cccc(C)c1NC(=O)C1(C)CN(S(C)(=O)=O)CC(=O)N1CCc1ccccc1F (stereo not drawn)	.	4	12	.	.	.	.	.	.	.

High-throughput results from PubChem.
